According to ChEMBL document CHEMBL1926583, “Synthesis and inhibitory activity of thymidine analogues targeting Mycobacterium tuberculosis thymidine monophosphate kinase” (Bioorg Med Chem, 2011):
Converted amounts (≈) assume the structure as drawn. The source made the active and inactive calls. No cut-off for these calls is given here.

What was measured:
[1] = molecular target: T1, Thymidylate kinase (Mycobacterium tuberculosis, UniProt P9WKE1); assay: Competitive inhibition of Mycobacterium tuberculosis TMPK by Lineweaver-Burk analysis
T1 sequence (P9WKE1 whole entry): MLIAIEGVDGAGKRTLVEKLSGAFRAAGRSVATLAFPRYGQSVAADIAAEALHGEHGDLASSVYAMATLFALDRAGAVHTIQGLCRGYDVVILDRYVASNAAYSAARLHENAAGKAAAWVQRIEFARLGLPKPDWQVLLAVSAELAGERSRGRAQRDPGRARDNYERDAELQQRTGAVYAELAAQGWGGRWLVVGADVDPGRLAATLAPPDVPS
Summary of the method: (§1)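 Coupled spectrophotometric assay at 334 nm (NADH oxidation via pyruvate kinase/lactate dehydrogenase/NDP kinase). Buffer 50 mM Tris-HCl pH 7.4, 50 mM KCl, 2 mM MgCl2, 0.2 mM NADH, 1 mM phosphoenolpyruvate. ATP 0.5 mM and dTMP 0.05 mM held fixed; analogue 0.003–1.5 mM.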

[2] = Selectivity index, ratio of Ki for human TMPK to Ki for Mycobacterium tuberculosis TMPK
[3] = molecular target: T2, Thymidylate kinase (Homo sapiens) (UniProt P23919); assay: Competitive inhibition of human TMPK at 1 mM by Lineweaver-Burk analysis; summary of the method: as §1
T2 sequence (whole entry): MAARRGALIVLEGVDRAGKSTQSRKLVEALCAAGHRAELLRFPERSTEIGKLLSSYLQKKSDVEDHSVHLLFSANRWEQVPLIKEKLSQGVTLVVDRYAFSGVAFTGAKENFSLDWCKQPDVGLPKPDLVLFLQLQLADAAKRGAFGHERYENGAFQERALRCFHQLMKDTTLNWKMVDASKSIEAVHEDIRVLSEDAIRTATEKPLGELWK

[4] = molecular target: T3, Thymidylate kinase (Homo sapiens, UniProt P23919); assay: Competitive inhibition of human TMPK by Lineweaver-Burk analysis; summary of the method: as §1
T3 sequence (P23919 whole entry): T2 sequence (whole entry)

[5] = Antimycobacterial activity against Mycobacterium bovis BCG 1173P2 after 8 days by resazurin reduction assay; type: functional, Mycobacterium bovis BCG str. Pasteur 1173P2; settings: Mycobacterium tuberculosis variant bovis BCG, 192 h
Summary of the method: (§2)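 M. bovis BCG 1173P2 grown in 7H9 Middlebrook broth with 0.2% glycerol and 0.5% Tween-80. Compounds tested as serial 2-fold dilutions, with bacteria at 10^5 per mL. Incubated at 37 °C in humidified normal air for 8 days. Resazurin 0.01% (wt/vol) then added, followed by overnight incubation at 37 °C. Growth read as the OD difference 570 minus 630 nm (blue-to-pink change).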

[6] = test system: Mycobacterium bovis BCG str. Pasteur 1173P2; assay: Antimycobacterial activity against Mycobacterium bovis BCG 1173P2 at 25 ug/mL after 8 days by resazurin reduction assay; type: functional; summary of the method: as §2
[7] = molecular target: T2, Thymidylate kinase (Homo sapiens); assay: Competitive inhibition of human TMPK at 0.05 mM by Lineweaver-Burk analysis; summary of the method: as §1
[8] = molecular target: T4, Thymidylate kinase (Mycobacterium tuberculosis) (UniProt P9WKE1); assay: Competitive inhibition of Mycobacterium tuberculosis TMPK at 0.05 mM by Lineweaver-Burk analysis; summary of the method: as §1
T4 sequence (whole entry): T1 sequence (P9WKE1 whole entry)

Row | SMILES | Ki [1] [µM] | further results
1 | Cc1cn([C@H]2C[C@H](O)[C@@H](CNC(=S)Nc3ccc(Cl)c(C(F)(F)F)c3)O2)c(=O)[nH]c1=O | 14.5 | –
2 | Cc1cn([C@H]2C[C@H](O)[C@@H](Cn3cc(-c4ccc(Cl)cc4)nn3)O2)c(=O)[nH]c1=O | 201 | –
3 | Cc1cn([C@H]2C[C@H](n3cc(-c4ccc(Cl)cc4)nn3)[C@@H](CO)O2)c(=O)[nH]c1=O | 2.1 | –
4 | Cc1cn([C@H]2C[C@H](n3cc(Cc4ccccc4)nn3)[C@@H](CO)O2)c(=O)[nH]c1=O | 2.7 | Ratio Ki [2]: > 100; inhibition [3]: inactive
5 | Cc1cn([C@H]2C[C@H](Nc3nnnn3-c3ccc(Cl)c(C(F)(F)F)c3)[C@@H](CO)O2)c(=O)[nH]c1=O | 45 | –
6 | Cc1cn([C@H]2C[C@H](N=[N+]=[N-])[C@@H](CO)O2)c(=O)[nH]c1=S | ≥ 100 | –
7 | Cc1cn([C@H]2C[C@H](n3cc(-c4ccc(Cl)cc4)nn3)[C@@H](CO)O2)c(=O)[nH]c1=S | 15 | –
8 | Cc1cn([C@H]2C[C@H](NC(=O)Nc3ccc(Cl)c(C(F)(F)F)c3)[C@@H](CO)O2)c(=O)[nH]c1=O | 2.8 | Ki [4]: 95 µM; Ratio Ki [2]: 34
9 | Cc1cn([C@@H]2C[C@H](n3cc(-c4ccc(Cl)cc4)nn3)[C@@H](CO)O2)c(=O)[nH]c1=O | 35 | –
10 | Cc1cn([C@@H]2C[C@H](O)[C@@H](Cn3cc(-c4ccc(Cl)cc4)nn3)O2)c(=O)[nH]c1=O | 9 | –
11 | Cc1cn([C@@H]2C[C@H](O)[C@@H](CNC(=S)Nc3ccc(Cl)c(C(F)(F)F)c3)O2)c(=O)[nH]c1=S | 0.17 | Ratio Ki [2]: > 100; MIC99 [5]: 25 µg/mL (≈ 50.5 µM); inhibition [6]: 100%; inhibition [7]: inactive
12 | Cc1cn([C@@H]2C[C@H](N=[N+]=[N-])[C@@H](CO)O2)c(=O)[nH]c1=O | 6 | –
13 | Cc1cn([C@H]2C[C@H](NC(=S)Nc3ccc(Cl)c(C(F)(F)F)c3)[C@@H](CO)O2)c(=O)[nH]c1=O | 9.9 | –
14 | Cc1cn([C@H]2C[C@H](n3nnnc3NCc3ccccc3)[C@@H](CO)O2)c(=O)[nH]c1=O | 2.3 | Ratio Ki [2]: > 100; inhibition [3]: inactive
15 | Cc1cn([C@@H]2C[C@H](O)[C@@H](CNC(=S)Nc3ccccc3)O2)c(=O)[nH]c1=S | – | MIC99 [5]: > 100 µg/mL; inhibition [8]: inactive
16 | Cc1cn([C@H]2C[C@H](O)[C@@H](CNc3nnnn3-c3ccc(Cl)c(C(F)(F)F)c3)O2)c(=O)[nH]c1=O | 73 | –
17 | Cc1cn([C@H]2C[C@H](n3cc(-c4ccccc4)nn3)[C@@H](CO)O2)c(=O)[nH]c1=O | 4.2 | –
